Screening data (PubChem BioAssay)
Only some compounds are listed: those with a hit (about 5.1% of all), similar ones and a draw of the others.
STAT1 blocker = STAT1 signaling inhibitors, primary screen, cell-based, HTS, luciferase reporter. inhibition, % at 5.5 µM. 0.35% of 200,000 active. NIH 3T3 STAT1-luciferase reporter, IFN-gamma, luminescence;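 active = inhibition above a set limit, the mean inhibition across all tested compounds plus 3 SD, cut at about 34% in these data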;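 note: 0% = IFN-gamma with DMSO and 100% = IFN-gamma with 300 µM nifuroxazide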
STAT3 act = IL-6 driven STAT3 reporter potentiators, primary screen, U3A cells, luciferase, luminescence, MLSCN library. IL-6 STAT3-luciferase reporter; 100% = signal with IL-6 EC80 alone. activation (% of control), % at 5.6 µM. 0.91% of 190,000 active;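 active = activation above the screen-wide mean of compound activation plus 3 SD, cut at about 130% in these data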;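 note: 0% = background luminescence of wells with medium and substrate only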
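Material: human STAT1-deficient U3A cells with stable STAT3-luciferase reporter / Probe or stimulus: IL-6 stimulus at 33 ng/mL final / Schedule: 1 h compound pre-exposure, 6 h IL-6 stimulation, 37 °C / Technique: luminescence / Read-out basis: percent of IL-6-only median luminescence / Control set: IL-6-only high control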
APP 5'UTR act = activators of APP 5'UTR luciferase reporter, primary screen, SH-SY5Y cells | SH-SY5Y APP 5'UTR luciferase reporter, luminescence; zero percent = DMSO vehicle wells | activation, % at 2 µM | 1% of 190,000 active | AID 1276, 2008;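 active = activation above a set limit, based on mean plus 3 SD of controls, cut at about 140% in these data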
NF-kB expr up = activators of NF-kB expression in neurons, primary screen, cell-based, HTS; human neuronal cells, NF-kB reporter expression; stronger effect = higher value; fold change at 12.5 µM; 1.6% of 190,000 active; in the data active = fold change above about 3.3
STAT1 activator = STAT1 signaling activators, primary screen, cell-based, HTS, luciferase reporter; NIH 3T3 STAT1-luciferase reporter, IFN-gamma, luminescence; 100% = IFN-gamma alone, no compound; activation (% of control), % at 5.5 µM; 2.6% of 200,000 active;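 active = activation above the screen-wide mean activation plus 3 SD, cut at about 130% in these data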;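 note: raw ratio to IFN-gamma control signal so 100% means no change and 0% no light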
STAT3 blocker = IL-6 driven STAT3 reporter inhibitors, primary screen, U3A cells, luciferase, luminescence, MLSCN library. IL-6 STAT3-luciferase reporter; host cell line lacks STAT1. 0.89% of 190,000 active. inhibition, % at 5.5 µM. AID 862, 2007;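 active = inhibition above the mean inhibition across all screened compounds plus 3 SD, cut at about 44% in these data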;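 note: 0% = DMSO only wells and 100% = 100 µM nifuroxazide control wells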
An asterisk follows results filed as active.

`C1CCN=C(Nc2nc3c(s2)CCCC3)CC1` gave STAT1 blocker -34, STAT3 act 100, APP 5'UTR act 30, NF-kB expr up 1.8, STAT1 activator 131* and STAT3 blocker 4.
Screening COc1ccc2nc(NC(=O)c3cc(C)oc3C)sc2c1 returned STAT1 blocker -42, STAT3 act 83, APP 5'UTR act 145*, NF-kB expr up 2.5, STAT1 activator 139* and STAT3 blocker 23.
Screening Cc1ccc(O)c(NC(=S)NC(=O)c2ccccc2Cl)c1 returned STAT1 blocker -7, STAT3 act 114, APP 5'UTR act 28, NF-kB expr up 1.9, STAT1 activator 106 and STAT3 blocker -16.
For CCCCOc1ccc(-c2ncc(Cl)cn2)cc1 the results were STAT1 blocker -24, STAT3 act 91, APP 5'UTR act 12, NF-kB expr up 3.7*, STAT1 activator 122 and STAT3 blocker 14.
`CCOc1ccc(-c2ccc(SCC(=O)Nc3nnc(C)s3)nn2)cc1` gave STAT1 blocker -4, STAT3 act 89, APP 5'UTR act 183*, NF-kB expr up 2.6, STAT1 activator 103 and STAT3 blocker 22.
Screening CCc1ccc(NC(=O)C(=O)NCCOc2ccccc2Cl)cc1 returned STAT1 blocker -2, STAT3 act 104, APP 5'UTR act 20, NF-kB expr up 1, STAT1 activator 100 and STAT3 blocker 2.
For CC(CCc1ccccc1)NC(=O)CN1CCN(c2ccccc2)CC1 (stereo unspecified) the results were STAT1 blocker -3, STAT3 act 100, APP 5'UTR act 8, NF-kB expr up 1.4, STAT1 activator 101 and STAT3 blocker 5.
For O=C(Nc1nccs1)c1ccc2c(=O)n3c(nc2c1)CCCCC3 the results were STAT1 blocker -35, STAT3 act 107, APP 5'UTR act 66, NF-kB expr up 1.2, STAT1 activator 132* and STAT3 blocker -8.
`Oc1ccc2ccccc2c1/C=N/Nc1nnc(-c2ncc[nH]2)c2ccccc12` gave STAT1 blocker 29, STAT3 act 84, APP 5'UTR act 6, NF-kB expr up 0.8, STAT1 activator 74 and STAT3 blocker 24.
For CC(C)OC(=O)CSc1nc(Cc2ccccc2)nc2ccccc12 the results were STAT1 blocker -2, STAT3 act 106, APP 5'UTR act 5, NF-kB expr up 1.2, STAT1 activator 100 and STAT3 blocker -4.
Screening O=c1[nH]c(/C=C2\C=Nc3ccccc32)c(O)n1Cc1ccccc1F returned STAT1 blocker 2, STAT3 act 94, APP 5'UTR act -63, NF-kB expr up 6.9*, STAT1 activator 97 and STAT3 blocker 11.
O=C(CCCc1ccccc1)Nc1cccc(C(=O)O)c1 was read as STAT1 blocker 71*, STAT3 act 40, APP 5'UTR act 13, NF-kB expr up 2.9, STAT1 activator 33 and STAT3 blocker 73*.
For COc1ccc(/C(C)=N/Nc2cccc(C(=O)O)c2)cc1OC the results were STAT1 blocker -9, STAT3 act 112, APP 5'UTR act 217*, NF-kB expr up 1.1, STAT1 activator 107 and STAT3 blocker -5.
For C=C(C)C1CC=C(C)/C(=N/NC(=O)COc2ccccc2Cl)C1 (stereo unspecified) the results were STAT1 blocker -3, STAT3 act 96, APP 5'UTR act 2, NF-kB expr up 0.75, STAT1 activator 102 and STAT3 blocker 3.
`CCCc1ccc(OCc2ccc(C(=O)O)o2)c(OC)c1` gave STAT1 blocker -30, STAT3 act 95, APP 5'UTR act 82, NF-kB expr up 4.2*, STAT1 activator 127 and STAT3 blocker 9.
Screening COc1cccc(C(=O)Nc2ccccc2F)c1 returned STAT1 blocker -33, STAT3 act 92, APP 5'UTR act 19, NF-kB expr up 1.9, STAT1 activator 132* and STAT3 blocker 12.
Screening Clc1ccccc1-c1nnc(-c2cccs2)o1 returned STAT1 blocker -48, STAT3 act 101, APP 5'UTR act 182*, NF-kB expr up 6*, STAT1 activator 143* and STAT3 blocker 1.
For CCNC(=O)CSc1nnc(-c2cccs2)o1 the results were STAT1 blocker -4, STAT3 act 110, APP 5'UTR act -2, NF-kB expr up 1.3, STAT1 activator 105 and STAT3 blocker -6.
For Cc1ccc(CN2C(=O)N/C(=C/c3ccc4c(c3)n(C)c(=O)n4C)C2=O)cc1 the results were STAT1 blocker 32, STAT3 act 69, APP 5'UTR act -24, NF-kB expr up 1.4, STAT1 activator 70 and STAT3 blocker 38.
`O=C(CNC(=O)c1cccs1)c1ccc(F)cc1` gave STAT1 blocker -23, STAT3 act 70, APP 5'UTR act 158*, NF-kB expr up 4*, STAT1 activator 128 and STAT3 blocker 39.
For Cc1cc(O)c(NC(=O)c2cc([N+](=O)[O-])ccc2Cl)cc1C the results were STAT1 blocker -8, STAT3 act 134*, APP 5'UTR act -11, NF-kB expr up 1.5, STAT1 activator 106 and STAT3 blocker -40.
Screening COc1ccc(C2=NN(C(=O)CN3CCOCC3)C(c3nc4ccccc4[nH]3)C2)cc1 (stereo unspecified) returned STAT1 blocker -35, STAT3 act 108, APP 5'UTR act 122, NF-kB expr up 1.1, STAT1 activator 133* and STAT3 blocker -10.
Screening O=C(N/N=C/C=C\c1ccccc1[N+](=O)[O-])c1ccncc1 returned STAT1 blocker 5, STAT3 act 95, APP 5'UTR act -6, NF-kB expr up 0.91, STAT1 activator 94 and STAT3 blocker 10.
Screening COc1ccc(OC)c(C(=O)c2coc3ccc(O)cc23)c1 returned STAT1 blocker -3, STAT3 act 93, APP 5'UTR act -2, NF-kB expr up 1.1, STAT1 activator 103 and STAT3 blocker 10.
Screening O=C(CSc1nc2ccc(NC(=O)CSc3nnnn3-c3ccccc3)cc2s1)Nc1ccccc1 returned STAT1 blocker -7, STAT3 act 89, APP 5'UTR act 11, NF-kB expr up 1.2, STAT1 activator 106 and STAT3 blocker 16.
Screening CCOC(=O)N=Nc1c2ccccc2c2nc3no[nH]c3nc12 returned STAT1 blocker 89*, STAT3 act 46, APP 5'UTR act -94, NF-kB expr up 0.09, STAT1 activator 17 and STAT3 blocker 68*.
For CC(C)(C)NC(=O)CN(C(=O)CS(=O)CC(=O)Nc1ccc(F)cc1)c1cccc(F)c1 (stereo unspecified) the results were STAT1 blocker -3, STAT3 act 107, APP 5'UTR act 12, NF-kB expr up 1.1, STAT1 activator 102 and STAT3 blocker -3.
